Test results taken from publication PMC3063487 (Bioconjugate chemistry, 2011).
Several values for one entry are separate records, joined by “and”; a condition that tells them apart may be missing. Identical values can stand only once. Entries after “also recorded” stand apart in the source; their conditions may differ.

Key:
[1] = Solubility study in deionized water; settings: for Water Solubility: saturated solution in deionized water, osmometer
Pharmacokinetic = type: in vivo, mouse (C57BL/6); settings: for AUC: C57BL/6, mouse, iv, 500 nmol
Protein binding assay = type: in vitro ADME; settings: bovine, dialyzed fetal bovine serum
NFκB-bla Raw 264.7 cells = experiment: In vitro NFkB activation using NFκB-bla Raw 264.7 cells; type: cell-based, murine; settings: Mus musculus, RAW264.7, 16 h; for EC50: read-out: EC50 NFkB-RAW; for maximal fold induction: read-out: Imax NFkB-RAW (RR)
In short: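 NFκB-bla RAW 264.7 cells at 5×10^4 per well in OptiMEM with 0.5% dialyzed FBS, 0.1 mM non-essential amino acids, 1 mM pyruvate, 10 mM HEPES pH 7.3 and penicillin/streptomycin. Test compound came from 10 or 50 mM DMSO stocks, was serially diluted in DMSO, then in medium.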

murine primary BMDM = experiment: In vitro cytokine induction in bone marrow derived macrophages; type: cell-based, mouse (C57BL/6); settings: for EC50: Mus musculus, BMDM, 18 h, read-out: EC50 BMDM; for Imax BMDM (IL-6 ng/ml): maximum level of IL-6 induction, 18 hours
In short: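 Bone marrow-derived macrophages from C57BL/6 mice at 5×10^4 cells per well. Cells were given serially diluted test compound, from 50–100 mM DMSO stocks, for 18 h at 37°C, 5% CO2. Supernatant IL-6 was measured by ELISA, detection limit 15 pg/mL. Curves were fitted by nonlinear regression to give EC50 and maximal IL-6 induction. Representative of two independent experiments.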

human B cells = experiment: Human B cell proliferation; type: cell-based; settings: human PBMC, four days
In short: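 Human PBMC from blood-bank buffy coats, from three donors. Cells were labelled with 10 μM CFSE in saline for 10 min, washed, then exposed to 1 or 10 μM test compound for four days. Cells were surface-stained for CD19. Proliferation of the CD19-gated B cells was scored by flow cytometry as CFSE dilution. Representative of two independent experiments.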

C57BL/6 mice = experiment: Pharmacodynamic; type: in vivo, mouse (C57BL/6); settings: 200 nmol i.v., all time points analyzed
In short: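 Female C57BL/6 mice, 5 per group, received 200 nmol test compound intravenously. Sera were collected 2, 4, 6, 24 and 48 h after injection and held at −20°C. IL-6 and TNF-α were measured by Luminex bead assay, with detection limits of 5 and 10 pg/mL. Means ± SEM of five mice were compared with vehicle and unconjugated ligand by one-way ANOVA with Bonferroni post hoc test.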

dialyzed serum proteins = experiment: Protein binding assay; type: in vitro ADME; settings: rapid equilibrium dialysis, dialyzed fetal bovine serum, UV 282 nm
human PBMC = experiment: Cytokine induction by human PBMC; type: cell-based; settings: 1 or 10 μM, 18 hours

| SMILES | Water Solubility [1] | AUC (Pharmacokinetic; in vivo) | fraction unbound (Protein binding assay) | EC50 (NFκB-bla Raw 264.7 cells) | EC50 (murine primary BMDM) | Water solubility (in words) ([1]; deionized water) | AUC (Pharmacokinetic; serum) | Protein Binding (%) (dialyzed serum proteins) | maximal fold induction (NFκB-bla Raw 264.7 cells) | Imax BMDM (IL-6 ng/ml) (murine primary BMDM) | B cell proliferation (human B cells; 1 μM) | Serum cytokine levels (IL-6, TNF-α) compared to 1V136 (C57BL/6 mice) | Maximum serum concentration compared to 1V136 (Pharmacokinetic; C57BL/6 mice, i.v. 500 nmol) | B cell proliferation (human B cells; 1 and 10 μM, three donors) | Cytokine induction (IL-6, TNF-α) in human PBMC (in words) (human PBMC) |
| --- | --- | --- | --- | --- | --- | --- | --- | --- | --- | --- | --- | --- | --- | --- | --- |
| COCCOc1nc(N)c2[nH]c(=O)n(Cc3ccc(C(=O)O)cc3)c2n1 [Compound 1V209, 4-{[6-Amino-2-(2-methoxyethoxy)-8-oxo-7H-purin-9(8H)-yl]methyl}benzoic Acid] | 35 ±1 mOsm/kg |  |  |  |  |  |  |  |  |  |  |  |  |  |  |
| COCCOc1nc(N)c2nc(O)n(Cc3ccccc3)c2n1 [Compound 1V136, 9-benzyl-8-hydroxy-2-(2-methoxyethoxy) adenine, reference compound] |  | 1.62 µM·h | 0.332 | 0.08 ± 0.01 µM | 0.36 ± 0.09 µM | highly insoluble in aqueous solution |  |  | 3.56 ± 0.38 | 3.32 ± 0.54 ng/mL | induced strong B cell proliferation |  |  |  |  |
| COCCOc1nc(N)c2nc(O)n(Cc3ccc(C(=O)NCCOCCOCCOCCOCCOCCOCCN=[N+]=[N-])cc3)c2n1 [Compound 1a, 4-((6-amino-8-hydroxy-2-(2-methoxyethoxy)-9H-purin-9-yl)methyl)-N-(20-azido-3,6,9,12,15,18-hexaoxaicosyl)benzamide] |  |  |  | 4.13 ± 0.97 µM | 8.18 ± 1.91 µM |  |  |  | 2.9 ± 0.06 | 2.60 ± 0.49 ng/mL |  | minimum induction of proinflammatory cytokines |  |  |  |
| COCCOc1nc(N)c2nc(O)n(Cc3ccc(C(=O)NCCOCCOCCOCCOCCOCCOCCN)cc3)c2n1 [Compound 1c, 4-((6-amino-8-hydroxy-2-(2-methoxyethoxy)-9H-purin-9-yl)methyl)-N-(20-amino-3,6,9,12,15,18-hexaoxaicosyl)benzamide] |  |  |  | 1.19 ± 0.2 µM | 3.9 ± 1.06 µM |  |  | 51.3 ±6.4% | 3.27 ± 0.39 | 5.19 ± 1.96 ng/mL |  | significantly less cytokine levels; also recorded: minimum induction of proinflammatory cytokines |  |  | higher potencies than the corresponding compounds with carboxyl-terminals |
| COCCOc1nc(N)c2nc(O)n(Cc3ccc(C(=O)NCCOCCOCCOCCOCCOCCOCCn4cc(CCC(=O)O)nn4)cc3)c2n1 [Compound 1b, 3-(1-(1-(4-((6-amino-8-hydroxy-2-(2-methoxyethoxy)-9H-purin-9-yl)methyl)phenyl)-1-oxo-5,8,11,14,17,20-hexaoxa-2-azadocosan-22-yl)-1H-1,2,3-triazol-4-yl)propanoic acid] | 240 mOsm/kg and 240 ± 10 mOsm/kg |  |  | 4.99 ± 0.7 µM | 10.6 ± 1.74 µM |  | 5.93 µM·h |  | 3.04 ± 0.23 | 2.46 ± 0.36 ng/mL |  | significantly less cytokine levels; also recorded: minimum induction of proinflammatory cytokines |  | minimally induced proliferation; also recorded: undetectable |  |

Now from value to compound, other results behind:

| Water Solubility [1] | AUC (Pharmacokinetic; in vivo) | fraction unbound (Protein binding assay) | EC50 (NFκB-bla Raw 264.7 cells) | EC50 (murine primary BMDM) | Water solubility (in words) ([1]; deionized water) | AUC (Pharmacokinetic; serum) | Protein Binding (%) (dialyzed serum proteins) | SMILES | maximal fold induction (NFκB-bla Raw 264.7 cells) | Imax BMDM (IL-6 ng/ml) (murine primary BMDM) | B cell proliferation (human B cells; 1 μM) | Serum cytokine levels (IL-6, TNF-α) compared to 1V136 (C57BL/6 mice) | Maximum serum concentration compared to 1V136 (Pharmacokinetic; C57BL/6 mice, i.v. 500 nmol) | B cell proliferation (human B cells; 1 and 10 μM, three donors) | Cytokine induction (IL-6, TNF-α) in human PBMC (in words) (human PBMC) |
| --- | --- | --- | --- | --- | --- | --- | --- | --- | --- | --- | --- | --- | --- | --- | --- |
|  |  |  | 0.9 ± 0.29 µM | 1.79 ± 0.77 µM |  | 41.4 µM·h | 79.5 ± 1.35% | COCCOc1nc(N)c2nc(O)n(Cc3ccc(C(=O)NCCOCCOCCOCCOCCOCCOCCOCCOCCOCCOCCOCCOCCOCCOCCOCCOCCOCCOCCOCCN)cc3)c2n1 [Compound 3, 4-((6-amino-8-hydroxy-2-(2-methoxyethoxy)-9H-purin-9-yl)methyl)-N-(59-amino-3,6,9,12,15,18,21,24,27,30,33,36,39,42,45,48,51,54,57-nonadecaoxanonapentacontyl)benzamide] | 3.58 ± 0.58 | 4.10 ± 1.33 ng/mL |  |  | significantly higher maximum serum concentrations | induced B cell proliferation only at 10 μM |  |
|  |  |  | 1.16 ± 0.39 µM | 2.24 ± 0.33 µM |  |  | 57.6 ± 1.2% | COCCOc1nc(N)c2nc(O)n(Cc3ccc(C(=O)NCCOCCOCCOCCOCCOCCOCCOCCOCCOCCOCCN)cc3)c2n1 [Compound 2c, 4-((6-amino-8-hydroxy-2-(2-methoxyethoxy)-9H-purin-9-yl)methyl)-N-(32-amino-3,6,9,12,15,18,21,24,27,30-decaoxadotriacontyl)benzamide] | 3.23 ± 0.27 | 2.89 ± 0.49 ng/mL |  | minimum induction of proinflammatory cytokines |  |  | higher potencies than the corresponding compounds with carboxyl-terminals |
|  |  |  | 2.67 ± 0.75 µM | 4.42 ± 1.18 µM |  |  |  | COCCOc1nc(N)c2nc(O)n(Cc3ccc(C(=O)NCCOCCOCCOCCOCCOCCOCCOCCOCCOCCOCCn4cc(CCC(=O)O)nn4)cc3)c2n1 [Compound 2b, 3-(1-(1-(4-((6-amino-8-hydroxy-2-(2-methoxyethoxy)-9H-purin-9-yl)methyl)phenyl)-1-oxo-5,8,11,14,17,20,23,26,29,32-decaoxa-2-azatetratriacontan-34-yl)-1H-1,2,3-triazol-4-yl)propanoic acid] | 3.15 ± 0.23 | 2.79 ± 0.47 ng/mL |  | significantly less cytokine levels; also recorded: minimum induction of proinflammatory cytokines |  | minimally induced proliferation; also recorded: undetectable |  |
|  |  |  | 5.91 ± 1.33 µM | 6.93 ± 3.54 µM |  |  |  | COCCOc1nc(N)c2nc(O)n(Cc3ccc(C(=O)NCCOCCOCCOCCOCCOCCOCCOCCOCCOCCOCCN=[N+]=[N-])cc3)c2n1 [Compound 2a, 4-((6-amino-8-hydroxy-2-(2-methoxyethoxy)-9H-purin-9-yl)methyl)-N-(32-azido-3,6,9,12,15,18,21,24,27,30-decaoxadotriacontyl)benzamide] | 3.55 ± 0.14 | 2.72 ± 0.34 ng/mL |  | minimum induction of proinflammatory cytokines |  |  |  |
